# Hits are enriched below; roughly 2.7% of the tested compounds scored in any of these assays.
# PAFAH1B2 FP inh: PAFAH1B2 (human) inhibition; P68402; recombinant PAFAH1B2, FP-rhodamine activity probe, fluorescence polarization; inhibition, % at 3.39 µM; 340,000 compounds, 1.2% hits;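 active = inhibition above the mean of all tested compounds plus 3 SD, cut at about 24% in these data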;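 also: 0% = enzyme with DMSO and 100% = wells lacking PAFAH1B2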
# pPAFAH FP inh: inhibitors of human plasma PAF acetylhydrolase (pPAFAH) | recombinant pPAFAH, FP-rhodamine probe fluorescence polarization | inhibition, % at 3.39 µM | Q13093 | AID 463082 | 330,000 compounds, 1.5% hits;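 active = inhibition above the mean inhibition across the screen plus 3 SD, cut at about 25% in these data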;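 also: inhibitors block binding of the rhodamine activity-based probe so polarization drops; 0% = enzyme with DMSO and 100% = wells lacking pPAFAH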
# Target sequence (Q13093 whole entry, looked up): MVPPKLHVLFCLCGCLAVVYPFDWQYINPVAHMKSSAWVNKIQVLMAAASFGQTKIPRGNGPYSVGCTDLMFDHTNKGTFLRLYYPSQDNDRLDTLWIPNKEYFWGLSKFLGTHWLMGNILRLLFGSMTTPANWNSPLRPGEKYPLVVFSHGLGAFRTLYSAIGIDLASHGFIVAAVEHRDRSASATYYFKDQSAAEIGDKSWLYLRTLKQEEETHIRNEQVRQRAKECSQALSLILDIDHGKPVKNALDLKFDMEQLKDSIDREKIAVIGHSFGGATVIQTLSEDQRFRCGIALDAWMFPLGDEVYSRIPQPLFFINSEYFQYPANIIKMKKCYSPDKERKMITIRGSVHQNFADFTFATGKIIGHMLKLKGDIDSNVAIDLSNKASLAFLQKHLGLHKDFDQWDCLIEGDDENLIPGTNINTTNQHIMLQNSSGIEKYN
# PAFAH1B3 inh: PAFAH1B3 (human) inhibition. recombinant PAFAH1B3, FP-rhodamine probe, fluorescence polarization. inhibition, % at 3.39 µM. 340,000 compounds, 0.28% hits;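 active = inhibition above the screen-wide average of all tested compounds plus 3 SD, cut at about 25% in these data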;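 also: 0% = enzyme with DMSO only and 100% = wells lacking PAFAH1B3 protein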
# PAFAH2 FP inh: inhibitors of human PAFAH2 | Q99487 | inhibition, % at 3.39 µM | 340,000 compounds, 0.99% hits | recombinant PAFAH2, FP-rhodamine activity probe, fluorescence polarization;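 active = inhibition above the mean over all tested compounds plus 3 SD, cut at about 30% in these data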;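 also: inhibitors block probe labeling of enzyme so polarization drops; 0% = enzyme with DMSO and 100% = wells lacking PAFAH2 protein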
# ASAP1 inh: inhibitors of human ASAP1 ArfGAP activity. Q9ULH1. ASAP1-stimulated ARF1 GTP hydrolysis, GDP FP detection. inhibition, % at 16.5 µM. 360,000 compounds, 0.19% hits; in the data active = inhibition above about 25%;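 also: 0% = vehicle with enzyme and substrate and 100% = no enzyme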
# ARFGAP1 inhibitor: rat ARFGAP1 inhibition. inhibition, % at 16.5 µM. Arfgap1-stimulated ARF1 GTP hydrolysis, GDP FP detection. 360,000 compounds, 0.26% hits. Q62848;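 active = inhibition above a per-plate limit, mean inhibition of low control wells plus 3 SD, cut at about 25% in these data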;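 also: 0% = DMSO wells with enzyme and 100% = wells lacking Arfgap1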
#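 Assay system: purified rat His6-Arfgap1 residues 1-136 (GAP domain); Reagent: human Δ17 ARF1 bound to GTP; Dosing: 16.5 µM single point, 1.26% DMSO; Times: GTP hydrolysis reaction 2 h at 25 °C; Signal: FP, GDP Alexa 633 tracer displaced from anti-GDP antibody, 620/688 nm; Measure: % inhibition from polarization.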
# ASAP1 GAP conf: ASAP1 inhibition confirmed. ASAP1-stimulated Arf1 GTPase, GDP fluorescence polarization. shares compounds with ASAP1 inh. AID 624431. 620 compounds, 37% hits. inhibition, % at 16.5 µM;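 active = mean inhibition over triplicates exceeds the hit threshold derived for the earlier primary screening run, cut at about 25% in these data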
# ARFGAP1 confirm: rat ARFGAP1 inhibition, confirmed. shares compounds with ARFGAP1 inhibitor. ARFGAP1-stimulated ARF1 GTP hydrolysis, GDP tracer FP. inhibition, % at 16.5 µM. 890 compounds, 30% hits;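 active = average inhibition over triplicates above the hit cutoff set in the earlier primary screen, cut at about 25% in these data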;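 also: 0% = Arfgap1 plus ARF1-GTP with DMSO and 100% = wells lacking Arfgap1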
# * hit, by the source's call; x = not tested or not shown.
SMILES,PAFAH1B2 FP inh,pPAFAH FP inh,PAFAH1B3 inh,PAFAH2 FP inh,ASAP1 inh,ARFGAP1 inhibitor,ARFGAP1 confirm,others
OC12Oc3ccccc3C=C1N1CCC2CC1 (stereo not drawn),5,1,5,-5,-5,25*,4,
CCSc1nnc(C(N)Cc2ccccc2)o1 (stereo not drawn),0,1,5,3,29*,-3,x,ASAP1 GAP conf=-2
COc1ccc2c3c1O[C@H]1C(=O)CC[C@H]4[C@@H](C2)N(C)CC[C@]314,-3,2,2,0,9,8,x,
CN(c1ccc(OCC(=O)N2CCN(C/C=C/c3ccccc3)CC2)cc1)S(=O)(=O)c1cccs1,2,8,3,6,-12,27*,4,
Cc1ccccc1-n1c(O)c(/C=N/Nc2nc3c(c(=O)n(C)c(=O)n3C)n2C)c(=O)[nH]c1=S,1,9,3,7,1,26*,4,
COc1ccc(OC(=O)N(C)C[C@H]2OCc3cnnn3CCCC(=O)N([C@@H](C)CO)C[C@@H]2C)cc1,x,x,x,x,-16,-3,x,
Cc1cccc(N2C(=O)NC(=O)/C(=C/c3ccc([N+](=O)[O-])o3)C2=O)c1,x,26*,x,x,x,x,x,
Clc1ccc(C(c2ccc(Cl)cc2)n2cc[n+](CC(OCc3ccc(Cl)cc3Cl)c3ccc(Cl)cc3Cl)c2)cc1 (stereo not drawn),2,13,2,3,20,28*,81*,
CC(C)S(=O)(=O)N1Cc2ccc(Br)cc2-n2nncc2C1,x,x,x,x,12,5,x,
COP(=O)(OC)C(NC(C)=O)C(Cl)(Cl)Cl (stereo not drawn),3,4,-2,5,26*,14,x,ASAP1 GAP conf=4
Cc1ccc(/C=C2\C(=O)NC(=O)N(Cc3ccccc3Cl)C2=O)o1,0,10,-5,21,28*,2,x,ASAP1 GAP conf=8
CN1CC[C@@]2(C)c3cc(O)ccc3N(C)C2O1 (stereo partly drawn),7,2,12,2,x,x,x,
Cc1cc(C)nc(-n2c(C)nc3cc(Cl)ccc3c2=O)c1,8,3,-2,-3,3,-12,x,
CCOP(=O)(OCC)C1(O)C(=O)Nc2ccc(Br)cc21 (stereo not drawn),0,2,11,3,-17,0,x,
O=C(COc1ccccc1)N1CCN(CCN2C(=O)c3cccc4cccc(c34)C2=O)CC1,-1,2,-7,1,-4,-12,x,
